# Measured values pooled from the literature.
# Target: Mitogen-activated protein kinase kinase kinase kinase 4 (MAP4K4, Homo sapiens, UniProt O95819)
SMILES,observed,mode,technique,tested at,quantity,result
CC(C)S(=O)(=O)c1ccc2nccc(Nc3ccc4sc(C5CCCC5)nc4c3)c2c1,enzyme activity,inhibitor,,1 µM,activity vs control,110%
C[C@H]1CC[C@H](n2c3cnccc3c3cnc(Nc4ccc5c(n4)CCN(C(=O)CO)C5)nc32)CC1,binding,,competition with immobilised ligand,1 µM,remaining binding,100%
C1=C/COCc2cc(ccc2OCCN2CCCC2)Nc2nccc(n2)-c2cccc(c2)COC/1,binding,,,0.1 µM,remaining binding,55%
C#Cc1cc(-c2cc(Nc3nc(N[C@@H](C)c4ccc(F)cn4)ncc3Cl)n[nH]2)ccc1C=O,enzyme activity,inhibitor,,0.2 µM,inhibition,11.9%
C=CC(=O)N1CCC([C@@H]2CCNc3c(C(N)=O)c(-c4ccc(Oc5ccccc5)cc4)nn32)CC1,enzyme activity,inhibitor,,1 µM,inhibition,23%
CCCCC(=O)Nc1ccc(-c2ccc3ncn(CCC)c(=O)c3c2)cn1,binding,,competition with immobilised ligand,0.5 µM,remaining binding,100%
COc1ccc2oc(-c3ccc4nc(N)oc4c3)c/c(=N\c3ccccc3NC(=O)CCN)c2c1,binding,,,1 µM,remaining binding,96%
C=CC(=O)N1CCC[C@@H](n2nc(-c3ccc(Oc4ccccc4)cc3)c3c(N)ncnc32)C1,enzyme activity,inhibitor,,1 µM,inhibition,4%
COc1ccc2[nH]c3c4[nH]c5ccc(OC)cc5c4c4c(c3c2c1)C(=O)NC4=O,binding,,competition with immobilised ligand,1 µM,remaining binding,2.7%
Cc1cc(O)c(-c2ccc([C@@H](C)CN(C)C)cc2)c2c1[nH]c(=O)c1sccc12,enzyme activity,inhibitor,,0.1 µM,inhibition,-4%
